According to ChEMBL document CHEMBL2331367, “Alkaloids from Microcos paniculata with cytotoxic and nicotinic receptor antagonistic activities” (J Nat Prod, 2013):
Activity calls are given as the source filed them. The calls are words filed in the database; no cut-off is given here.

What was measured:
[1] = biological target: Neuronal acetylcholine receptor; alpha4/beta2 (Homo sapiens) (UniProt P17787+P43681); test: Antagonist activity at human recombinant alpha4beta2 nAChR expressed in human HEKtsA201 cells assessed as inhibition of epibatidine-stimulated calcium accumulation at 10 uM pretreated and cotreated with epibatidine by fluorescence plate reader analysis; assay type: cell-based
In short: (§1)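 HEKtsA201 cells stably expressing human α3β4 or α4β2 nAChR, plated 2.0–2.3×10^5/well on poly-L-ornithine 24 h before assay; loaded with Calcium 5 NW dye in HEPES-buffered Krebs, 1 h room temperature. Compound (10 μM) added at 20 s, then 1 μM epibatidine at 60 s while compound remained. Fluorescence (ex 485/em 525 nm) recorded 120 s; net response expressed as % of epibatidine control; triplicates.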

HT-29 = test: Cytotoxicity against human HT-29 cells assessed as inhibition of cell proliferation after 3 days by SRB assay; assay type: functional, cell-based; conditions: HT-29, 72 h
[2] = biological target: Neuronal acetylcholine receptor; alpha3/beta4 (Homo sapiens) (UniProt P30926+P32297); test: Antagonist activity at human recombinant alpha3beta4 nAChR expressed in human HEKtsA201 cells assessed as inhibition of epibatidine-stimulated calcium accumulation at 10 uM pretreated and cotreated with epibatidine by fluorescence plate reader analysis; assay type: cell-based; in short: as §1
[3] = Cytotoxicity against human CCD-112CoN cells assessed as inhibition of cell proliferation after 3 days by SRB assay; assay type: cell-based; conditions: 72 h
In short: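 CCD-112CoN normal human colon cells grown in MEME with 10% FBS, pyruvate, non-essential amino acids, 37 °C 5% CO2; used ~70% confluent, 7,600 cells/well. Serial dilutions added in triplicate (10% DMSO vehicle), incubated 3 days; cells TCA-fixed, stained with 0.4% sulforhodamine B, dye solubilized in 10 mM Tris, absorbance 515 nm; IC50 by non-linear regression.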

[4] = Selectivity ratio of IC50 for human CCD-112CoN cells to IC50 for human HT29 cells; assay type: ADME, cell-based, HT-29; conditions: CCD-112CoN cells and HT29 cells, read-out: Ratio IC50

SMILES	inhibition [1] [%]	IC50 (HT-29) [µM]	inhibition [2]	IC50 [3] [µM]	selectivity ratio [4]
CCCC/C=C/C=C/C=C/[C@@H]1CC[C@@H](O)[C@H](C)[N+]1(C)[O-] (some centres undefined) [MICROGREWIAPINE B]	79.3	> 10	82.7%	–	–
CCCC/C=C/C=C/C=C/[C@@H]1CC[C@@H](OC(C)=O)[C@H](C)N1C	44.1	> 10	–	–	–
CCCC/C=C/C=C/C=C/[C@@H]1CC[C@@H](O)[C@H](C)N1	59	–	53%	–	–
O=C(OCC1CCCN(CCCc2ccccc2)C1)c1ccccc1-c1ccccc1 (centres undefined)	39	–	inactive	–	–
CC(=O)O[C@H]1C(=O)[C@@]2(C)[C@H]([C@H](OC(=O)c3ccccc3)[C@]3(O)C[C@H](OC(=O)[C@H](O)[C@@H](NC(=O)c4ccccc4)c4ccccc4)C(C)=C1C3(C)C)[C@]1(OC(C)=O)CO[C@@H]1C[C@@H]2O [PACLITAXEL]	–	0.001	–	23	–
CNC1(C)C2CCC(C2)C1(C)C (centres undefined)	91.8	–	88.3%	–	–
O=C1c2ccccc2-c2c3c(cc4ccnc1c24)OCO3 [LIRIODENINE]	13.3	> 10	19.3%	–	–
COc1ccc(CCNC(=O)/C=C/c2ccc(O)c(O)c2)cc1	21.8	> 10	14%	–	–
CCCC/C=C/C=C/C=C/[C@@H]1CC[C@H](O)[C@H](C)[N+]1(C)[O-] (some centres undefined) [MICROGREWIAPINE C]	67.3	> 10	82.8%	–	–
COc1cc2c3cc1Oc1cc(ccc1O)C[C@@H]1c4c(cc(OC)c(O)c4Oc4ccc(cc4)C[C@@H]3N(C)CC2)CC[N+]1(C)C	61	–	54%	–	–
CCCC/C=C/C=C/C=C/[C@@H]1CC[C@@H](O)[C@H](C)N1C [MICROGREWIAPINE A]	74	6.8	58.2%	30.4	4
